The test system of assay [1] is MCF7. Briefly: Downregulation of ERalpha protein levels in human MCF7 cells at 1 to 30 uM after 6 hrs by Western blot method. In kind it is functional, cell-based. A digest of the protocol: (§1)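 MCF-7 breast cancer cells were incubated with compound or DMSO vehicle for 6 h. Compound was given at 10 µM in single-dose comparisons, or at 1 to 30 µM in the dose series. Whole-cell protein was extracted and ERα protein level was assessed by Western blotting.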

The test system of assay [2] is MCF7. As to the kind of experiment: Downregulation of ERalpha protein levels in human MCF7 cells at 10 uM after 6 hrs by Western blot method. In kind it is functional, cell-based. Summed up: as §1
A general note: A western blot detects proteins with antibodies after separation by electrophoresis.

The test system of assay [3] is MCF7. Briefly: Upregulation of ERalpha protein levels in human MCF7 cells at 10 uM after 6 hrs by Western blot method. In kind it is functional, cell-based. Summed up: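 MCF-7 human breast cancer cells exposed to 10 µM compound or DMSO vehicle for 6 h. Whole-cell protein extracted, and ERα protein level assessed by Western blotting against the DMSO-treated control.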

Assay [4] deals with MCF7. As to the kind of experiment: Downregulation of ERalpha protein levels in human MCF7 cells at 10 uM after 6 hrs by Western blot method in presence of proteasome inhibitor MG132. In kind it is functional, cell-based.
In assay [5] the test system is MCF7. Briefly: Downregulation of ERalpha protein levels in human MCF7 cells at 30 uM after 6 hrs by Western blot method. In kind it is functional, cell-based. Summed up:
as §1

In assay [6] the target is T1, Estrogen receptor (Homo sapiens) (UniProt P03372).
T1 sequence (whole entry): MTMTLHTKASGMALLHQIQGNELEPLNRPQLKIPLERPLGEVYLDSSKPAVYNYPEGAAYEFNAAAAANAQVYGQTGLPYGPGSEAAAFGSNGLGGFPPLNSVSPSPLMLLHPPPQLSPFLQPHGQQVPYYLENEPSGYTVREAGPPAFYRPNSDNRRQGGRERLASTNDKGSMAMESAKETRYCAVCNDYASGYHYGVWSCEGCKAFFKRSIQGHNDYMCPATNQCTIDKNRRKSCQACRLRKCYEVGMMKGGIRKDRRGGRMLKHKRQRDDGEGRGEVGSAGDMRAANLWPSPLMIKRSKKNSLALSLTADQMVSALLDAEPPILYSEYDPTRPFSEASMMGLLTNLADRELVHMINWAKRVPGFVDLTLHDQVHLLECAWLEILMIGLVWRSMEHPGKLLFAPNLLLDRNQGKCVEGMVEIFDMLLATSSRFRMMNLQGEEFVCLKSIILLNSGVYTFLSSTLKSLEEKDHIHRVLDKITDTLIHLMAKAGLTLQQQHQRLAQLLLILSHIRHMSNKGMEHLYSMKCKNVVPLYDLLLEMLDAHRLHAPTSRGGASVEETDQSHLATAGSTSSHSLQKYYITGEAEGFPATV
Briefly: Antagonist activity at ERalpha in human MCF7 cells assessed as inhibition of E2-induced pS2 mRNA expression after 9 hrs by RT-PCR analysis. It counts as cell-based. Summed up: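 MCF-7 cells treated with compound across 0.1 to 10 µM, with or without 10 nM E2, for 9 h. Total RNA was extracted and reverse-transcribed. pS2 mRNA was quantified by real-time PCR.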

Assay [7] concerns MCF7. Briefly: Downregulation of ERalpha protein levels in human MCF7 cells after 6 hrs by Western blot method. In kind it is functional, cell-based. Summed up:
as §1

In ChEMBL document CHEMBL3098128, “Design and synthesis of tamoxifen derivatives as a selective estrogen receptor down-regulator” (Bioorg Med Chem Lett, 2014) one finds Activity and inhibition data, which are given here for seven compounds.

Calls of active or inactive are those of the source. The calls are words filed in the database; no cut-off is given here.

Turning to `CCCCCCNCCOc1ccc(/C(=C(/CC)c2ccccc2)c2ccc(O)cc2)cc1`, the outcome in assay [1] and in assay [2] was inactive.

As for `CCCCCCCCCCCCN(C)CCOc1ccc(/C(=C(/CC)c2ccccc2)c2ccc(O)cc2)cc1`, in assay [2], the outcome was inactive.

On to `CCCCCCCCCCCCCCCCCCNCCOc1ccc(/C(=C(/CC)c2ccccc2)c2ccc(O)cc2)cc1`, for which the outcome in assay [2] was inactive.

For `CC/C(=C(\c1ccc(O)cc1)c1ccc(OCCNC)cc1)c1ccccc1`, the outcome in assay [3] was Active.

Turning to `CCC(=C(c1ccc(O)cc1)c1ccc(OCCN(C)C)cc1)c1ccccc1`, in assay [3], the outcome was Active.

Consider `CCCCCCCCCCCCN(CCCCCCCCCCCC)CCOc1ccc(/C(=C(/CC)c2ccccc2)c2ccc(O)cc2)cc1`, for which the result in assay [2] was inactive.

In the case of `CCCCCCCCCCCCNCCOc1ccc(/C(=C(/CC)c2ccccc2)c2ccc(O)cc2)cc1`, the result in assay [4] was inactive. In addition, the result in assay [5] and in assay [2] was Active. In assay [6], the inhibition entry is “Dose-dependent effect”. Besides, the Activity entry in assay [7] was “Dose-dependent effect”.
